According to ChEMBL document CHEMBL1154403, “Serotypes, Clones, and Mechanisms of Resistance of Erythromycin-Resistant Streptococcus pneumoniae Isolates Collected in Spain” (2007):
In brackets after ≈: the same amount, converted by molar mass.

Tests used:
Format in all cases: functional
Streptococcus pneumoniae [1] = assay: Antibacterial activity against erythromycin-resistant Streptococcus pneumoniae assessed as percent resistant isolates by CLSI breakpoint method
Streptococcus pneumoniae [2] = assay: Antibacterial activity against erythromycin-resistant Streptococcus pneumoniae assessed as percent resistant isolates by microdilution method
Summary of the method: (§1)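 Broth microdilution MICs per CLSI on all 125 erythromycin-resistant pneumococcal isolates, using Mueller-Hinton broth with 2 to 5% lysed horse blood in prepared panels. Example ranges: erythromycin 0.25 to 32 μg/ml, clindamycin 0.25 to 0.5 μg/ml, penicillin 0.03 to 8 μg/ml, telithromycin 0.015 to 32 μg/ml (separate panel). Quality control strain: S. pneumoniae ATCC 49619.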

Streptococcus pneumoniae [3] = assay: Antibacterial activity against erythromycin-resistant Streptococcus pneumoniae by microdilution method; summary of the method: as §1
Streptococcus pneumoniae [4] = assay: Antibacterial activity against erythromycin-resistant Streptococcus pneumoniae assessed as percent sensitive isolates by CLSI breakpoint method
Streptococcus pneumoniae [5] = assay: Antibacterial activity against constitutive macrolide-lincosamide-streptogramin B-resistant Streptococcus pneumoniae isolates by double-disk diffusion method
Summary of the method: (§2)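 Macrolide resistance phenotype assigned by double-disk diffusion with erythromycin (15 μg) and clindamycin (2 μg) disks placed 12 mm apart, edge to edge. After incubation, a flattened clindamycin zone next to the erythromycin disk (D zone) marked inducible resistance. A conserved clindamycin zone marked the M phenotype.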

Streptococcus pneumoniae [6] = assay: Antibacterial activity against macrolide-resistant Streptococcus pneumoniae isolates by double-disk diffusion method; summary of the method: as §2
Streptococcus pneumoniae [7] = assay: Antibacterial activity against inducible macrolide-lincosamide-streptogramin B-resistant Streptococcus pneumoniae isolates by double-disk diffusion method; summary of the method: as §2
Streptococcus pneumoniae [8] = assay: Antibacterial activity Streptococcus pneumoniae expressing erm(B) and/or mef genes at 0.25 ug/ml by broth microdilution method
Summary of the method: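 Clinical erythromycin-resistant pneumococcal isolates identified by bile solubility and optochin susceptibility. MICs were determined by CLSI broth microdilution in Mueller-Hinton broth with 2 to 5% lysed horse blood, using commercial prepared panels; telithromycin was tested on a separate panel across 0.015 to 32 μg/ml. S. pneumoniae ATCC 49619 served as quality control.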

Streptococcus pneumoniae [9] = assay: Antibacterial activity against inducible macrolide-lincosamide-streptogramin B-resistant Streptococcus pneumoniae expressing erm(B) and tet(M) genes assessed as percent resistant isolates by broth microdilution method; summary of the method: as §1

Compound | CLSI resistance breakpoint (MIC) (Streptococcus pneumoniae [1]) | Activity (Streptococcus pneumoniae [2]) [%] | MIC (Streptococcus pneumoniae [3]) [µg/mL] | MIC50 (Streptococcus pneumoniae [3]) [µg/mL] | MIC90 (Streptococcus pneumoniae [3]) [µg/mL] | Activity (Streptococcus pneumoniae [4]) | MIC (Streptococcus pneumoniae [5]) [µg/mL] | MIC (Streptococcus pneumoniae [6]) [µg/mL] | MIC (Streptococcus pneumoniae [7]) [µg/mL] | Activity (Streptococcus pneumoniae [8]) [%] | Activity (Streptococcus pneumoniae [9]) [%]
CC[C@H]1OC(=O)[C@H](C)[C@@H](O[C@H]2C[C@@](C)(OC)[C@@H](O)[C@H](C)O2)[C@H](C)[C@@H](O[C@@H]2O[C@H](C)C[C@H](N(C)C)[C@H]2O)[C@](C)(O)C[C@@H](C)CN(C)[C@H](C)[C@@H](O)[C@]1(C)O [AZITHROMYCIN] | >=2 ug ml-1 | 100 | > 4 | > 4 | > 4 | <=0.5 ug ml-1 | – | – | – | – | –
CO/N=C(\C(=O)N[C@@H]1C(=O)N2C(C(=O)O)=C(COC(C)=O)CS[C@H]12)c1csc(N)n1 [CEFOTAXIME] | >=4 ug ml-1 | 0.8 | ≤ 0.06 | 0.25 (≈ 0.549 µM) | 0.5 (≈ 1.1 µM) | <=1 ug ml-1 | – | – | – | – | –
O=C(N[C@H](CO)[C@H](O)c1ccc([N+](=O)[O-])cc1)C(Cl)Cl [CHLORAMPHENICOL] | >=8 ug ml-1 | 34.4 | > 8 | 2 (≈ 6.19 µM) | > 8 | <=4 ug ml-1 | – | – | – | – | –
CCC[C@@H]1C[C@@H](C(=O)N[C@@H]([C@H]2O[C@H](SC)[C@H](O)[C@@H](O)[C@H]2O)[C@H](C)Cl)N(C)C1 [CLINDAMYCIN] | >=1 ug ml-1 | 87.2 | > 0.5 | > 0.5 | > 0.5 | <=0.25 ug ml-1 | > 0.5 | ≤ 0.25 | > 0.5 | – | –
CC[C@H]1OC(=O)[C@H](C)[C@@H](O[C@H]2C[C@@](C)(OC)[C@@H](O)[C@H](C)O2)[C@H](C)[C@@H](O[C@@H]2O[C@H](C)C[C@H](N(C)C)[C@H]2O)[C@](C)(O)C[C@@H](C)C(=O)[C@H](C)[C@@H](O)[C@]1(C)O [ERYTHROMYCIN] | >=1 ug ml-1 | 100 | – | > 32 | > 32 | <=0.25 ug ml-1 | > 32 | 2 (≈ 2.73 µM) | ≥ 4 | – | –
CO[C@@H]1[C@@H](O[C@@H]2O[C@H](C)[C@@H](O[C@H]3C[C@@](C)(O)[C@@H](OC(=O)CC(C)C)[C@H](C)O3)[C@H](N(C)C)[C@H]2O)[C@@H](CC=O)C[C@@H](C)[C@@H](O)/C=C/C=C/C[C@@H](C)OC(=O)C[C@H]1OC(C)=O [JOSAMYCIN] | >=4 ug ml-1 | 87.2 | > 2 | > 2 | > 2 | <=1 ug ml-1 | > 2 | ≤ 0.5 | > 2 | – | –
C[C@H]1COc2c(N3CCN(C)CC3)c(F)cc3c(=O)c(C(=O)O)cn1c23.C[C@H]1COc2c(N3CCN(C)CC3)c(F)cc3c(=O)c(C(=O)O)cn1c23.O [LEVOFLOXACIN] | >=8 ug ml-1 | 4 | > 4 | 1 | 1 | <=2 ug ml-1 | – | – | – | – | –
COc1c(N2C[C@@H]3CCCN[C@@H]3C2)c(F)cc2c(=O)c(C(=O)O)cn(C3CC3)c12 [MOXIFLOXACIN] | – | 2.4 | > 1 | ≤ 0.25 | ≤ 0.25 | – | – | – | – | – | –
CC[C@H]1OC(=O)[C@H](C)C(=O)[C@H](C)[C@@H](O[C@@H]2O[C@H](C)C[C@H](N(C)C)[C@H]2O)[C@](C)(OC)C[C@@H](C)C(=O)[C@H](C)[C@H]2N(CCCCn3cnc(-c4cccnc4)c3)C(=O)O[C@]12C [TELITHROMYCIN] | >=4 ug ml-1 | 0 | 0.03 (≈ 0.0369 µM) | 0.03 (≈ 0.0369 µM) | 0.25 (≈ 0.308 µM) | <=1 ug ml-1 | – | – | – | 90 | –
CN(C)[C@@H]1C(O)=C(C(N)=O)C(=O)[C@@]2(O)C(O)=C3C(=O)c4c(O)cccc4[C@@](C)(O)[C@H]3C[C@@H]12 [TETRACYCLINE] | >=8 ug ml-1 | 77.6 | > 4 | > 4 | > 4 | <=2 ug ml-1 | – | – | – | – | 90
CN[C@H](CC(C)C)C(=O)N[C@H]1C(=O)N[C@@H](CC(N)=O)C(=O)N[C@H]2C(=O)N[C@H]3C(=O)N[C@H](C(=O)N[C@H](C(=O)O)c4cc(O)cc(O)c4-c4cc3ccc4O)[C@H](O)c3ccc(c(Cl)c3)Oc3cc2cc(c3O[C@@H]2O[C@H](CO)[C@@H](O)[C@H](O)[C@H]2O[C@H]2C[C@](C)(N)[C@H](O)[C@H](C)O2)Oc2ccc(cc2Cl)[C@H]1O [VANCOMYCIN] | – | 0 | 1 (≈ 0.69 µM) | ≤ 0.25 | 1 (≈ 0.69 µM) | <=1 ug ml-1 | – | – | – | – | –
